The target in data set [1] is Amyloid-beta precursor protein (Homo sapiens) (UniProt P05067). Description: Inhibition of amyloid beta 42 (unknown origin) aggregation assessed as reduction in fluorescence intensity measured for 48 hrs by ThT fluorescence assay. In a few lines:
(§1)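 Soluble (pre-aggregation) Aβ42 at 25 μM with 20 μM ThT, incubated with peptide at 0.1–10 equivalents (2.5–250 μM) in 10 mM sodium phosphate, 150 mM NaCl, 1 mM EDTA, pH 7.4; time-dependent ThT fluorescence monitored, normalized to Aβ42 alone.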

Data set [2] has the same target. Description: Inhibition of amyloid beta 42 (unknown origin) aggregation assessed as lag time for Abeta42 aggregation at Abeta42:compound concentration ratio of 1:1 by ThT fluorescence assay (reference value: 6.35 +/-0.32 hrs).
For data set [3], the system named is SH-SY5Y. Description: Protection against Abeta42-induced cytotoxicity in human SH-SY5Y cells assessed as increase in cell viability at Abeta42:compound concentration ratio of 1:1 incubated for 24 hrs by MTT assay. It is filed as functional, cell-based. In a few lines: (§2)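 SH-SY5Y cells given 10 μM soluble Aβ42 with peptide (1, 2, 3, 5, 10, 30 μM; 1:1 for comparison) at 37 °C up to 24 h; MTT formazan read-out relative to cells without peptide or Aβ42; IC50 from dose–response.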

Data set [4] deals with Amyloid-beta precursor protein (Homo sapiens) (UniProt P05067). The data set can be described thus: Inhibition of amyloid beta 42 (unknown origin) aggregation assessed as half time for Abeta42 aggregation at Abeta42:compound concentration ratio of 1:1 by ThT fluorescence assay (reference value: 9.34 +/-0.25 hrs).
Data set [5] has as its system SH-SY5Y. The data set can be described thus: Cytotoxicity against human SH-SY5Y cells assessed as reduction in cell viability at 30 uM incubated for 24 hrs by MTT assay. It is filed as toxicity, cell-based. In a few lines:
(§3)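 SH-SY5Y neuronal cells exposed to peptide alone (1–30 μM) at 37 °C up to 24 h; viability by MTT conversion to formazan, compared with untreated control cells.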

The target of data set [6] is Amyloid-beta precursor protein (Homo sapiens) (UniProt P05067). The data set can be described thus: Inhibition of amyloid beta 42 (unknown origin) aggregation assessed as fluorescence intensity at 0.1 equivalents measured for 48 hrs by ThT fluorescence assay. The note with it: dose 0.1 equiv. Set-up: scale not given: the % may be the effect or the level left. In a few lines: as §1

Data set [7] has the same target. The data set can be described thus: Inhibition of amyloid beta 42 (unknown origin) aggregation assessed as reduction in fluorescence intensity at Abeta42:compound concentration ratio of 1:5 measured for 48 hrs by ThT fluorescence assay. In a few lines:
as §1

The target is the same in data set [8]. The data set can be described thus: Inhibition of amyloid beta 42 (unknown origin) aggregation assessed as half time for Abeta42 aggregation at Abeta42:compound concentration ratio of 1:0.5 by ThT fluorescence assay (reference value: 9.34 +/-0.25 hrs).
Data set [9] shares this target. Description: Inhibition of amyloid beta 42 (unknown origin) aggregation assessed as lag time for Abeta42 aggregation at Abeta42:compound concentration ratio of 1:0.5 by ThT fluorescence assay (reference value: 6.35 +/-0.32 hrs).
For data set [10] the target is unchanged. The data set can be described thus: Inhibition of amyloid beta 42 (unknown origin) aggregation assessed as transformation of random coil structure to helical secondary structure with CD minima at 205 nm and 221 nm at Abeta42:compound concentration ratio of 1:1 incubated for 24 hrs by circular dichroism analysis. In a few lines: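 CD spectra of 50 μM soluble Aβ42 in PBS at 0 h and after 24 h at room temperature, alone or with equimolar (50 μM) peptide; peptide alone also recorded.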
A general note: Circular dichroism is the unequal absorption of left and right circularly polarised light.

Data set [11] has as its system SH-SY5Y. The data set can be described thus: Cytotoxicity against human SH-SY5Y cells assessed as reduction in cell viability upto 30 uM incubated for 24 hrs by MTT assay. It is filed as toxicity, cell-based. In a few lines: as §3
For orientation: Tetrazolium assays rely on reduction of a dye to a coloured formazan, in cell work by metabolically active cells.

Data set [12] can be described thus: Hemolytic activity against red blood cells (unknown origin) upto 250 uM. It is filed as toxicity, cell-based. Conditions: erythrocyte. In a few lines: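 Red blood cells treated with a range of peptide concentrations up to 250 μM; haemolysis assessed.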
Data set [13] deals with Amyloid-beta precursor protein (Homo sapiens) (UniProt P05067). Description: Inhibition of amyloid beta 42 (unknown origin) aggregation assessed as decrease in absorbance at 450 nm at Abeta42:compound concentration ratio of 1:0.5 to 1:10 incubated for up to 24 hrs by ELISA. In a few lines:
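Aβ42 in PBS preincubated 24 h with peptide (0.5–10 equivalents), then captured on oligomer-specific monoclonal antibody-coated wells; detection via biotinylated antibody, streptavidin-HRP and TMB, absorbance 450 nm; peptide-alone wells included.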
(In an ELISA, binding on a coated surface is turned into a signal by an enzyme label.)

For data set [14] the target is unchanged. Description: Inhibition of amyloid beta 42 (unknown origin) aggregation assessed as reduction in fluorescence intensity at equimolar concentration with Abeta42 incubated for 48 hrs by ThT laser scanning confocal microscopy.
Data set [15] shares this target. Description: Inhibition of amyloid beta 42 (unknown origin) aggregation assessed as aggregated particle size at equimolar concentration with Abeta42 incubated for 24 hrs by Dynamic light scattering based analysis (reference value: 800 nm). In a few lines:
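Dynamic light scattering of 10 μM Aβ42 with or without peptide after 24 h at 37 °C; frequency distribution of particle diameter.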

Data set [16] has the same target. The data set can be described thus: Inhibition of amyloid beta 42 (unknown origin) aggregation assessed as fluorescence intensity at 0.3 equivalents measured for 48 hrs by ThT fluorescence assay. Set-up: scale not given: the % may be the effect or the level left. Conditions: dose 0.3 equiv. In a few lines: as §1
The target is the same in data set [17]. Description: Inhibition of amyloid beta 42 (unknown origin) aggregation assessed as reduction in fluorescence intensity at Abeta42:compound concentration ratio of 1:3 measured for 48 hrs by ThT fluorescence assay. In a few lines:
as §1

Data set [18] has the same target. The data set can be described thus: Inhibition of amyloid beta 42 (unknown origin) aggregation assessed as fluorescence intensity at compound:Abeta42 concentration ratio of 1:1 measured for 48 hrs by ThT fluorescence assay. Set-up: scale not given: the % may be the effect or the level left. In a few lines: as §1
Data set [19] shares this target. The data set can be described thus: Disruption of aggregated Amyloid beta 42 fibrils (unknown origin) assessed as reduction in fluorescence intensity at compound:Abeta42 concentration ratio of 1:1 treated with compound after 16 hrs of incubation of Abeta42 in solution by ThT fluorescence assay. In a few lines: (§4)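 Aβ42 (25 μM) preincubated with 20 μM ThT at 37 °C; peptide added at 1:1 after 16 or 24 h, incubation continued and ThT fluorescence followed over time; buffer 10 mM sodium phosphate, 150 mM NaCl, 1 mM EDTA, pH 7.4.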

Data set [20] shares this target. The data set can be described thus: Inhibition of 15N-labeled amyloid beta 42 (unknown origin) aggregation assessed as Abeta42 conformational reorganization by measuring changes in positions of Abeta42 cross-peaks at Abeta42:compound concentration ratio of 1:1 by 1H-15N HSQC NMR spectral analysis.
For data set [21] the target is unchanged. The data set can be described thus: Inhibition of amyloid beta 42 (unknown origin) aggregation assessed as reduction in Abeta42 fibrillar network at compound:Abeta42 concentration ratio of 1:1 incubated for 48 hrs by HR-TEM analysis. In a few lines: (§5)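 10 μM soluble Aβ42 incubated at 37 °C for about 48 h alone or with peptide (1:1; 10 μM); fibril morphology imaged by HR-TEM and AFM.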

The target is the same in data set [22]. Description: Inhibition of amyloid beta 42 (unknown origin) aggregation assessed as reduction in Abeta42 fibrillar network at 10 uM incubated for 48 hrs by AFM analysis. In a few lines:
as §5

The target is the same in data set [23]. The data set can be described thus: Disruption of aggregated Amyloid beta 42 fibrils (unknown origin) assessed as reduction in fluorescence intensity at compound:Abeta42 concentration ratio of 1:1 treated with compound after 24 hrs of incubation of Abeta42 in solution by ThT fluorescence assay. In a few lines: as §4
Data set [24] has as its system SH-SY5Y. Description: Protection against Abeta42-induced cytotoxicity in human SH-SY5Y cells assessed as increase in cell viability incubated for 24 hrs in presence of 10 uM Abeta42 by MTT assay. The class given is functional, cell-based. In a few lines:
as §2

The target of data set [25] is Amyloid-beta precursor protein (Homo sapiens) (UniProt P05067). Description: Inhibition of amyloid beta 42 (unknown origin) aggregation assessed as reduction in fluorescence intensity at Abeta42:compound concentration ratio of 1:10 measured for 48 hrs by ThT fluorescence assay. In a few lines: as §1
For data set [26] the target is unchanged. Description: Inhibition of amyloid beta 42 (unknown origin) aggregation assessed as fluorescence intensity at compound:Abeta42 concentration ratio of 0.5:1 measured for 48 hrs by ThT fluorescence assay. Set-up: scale not given: the % may be the effect or the level left. In a few lines: as §1

Calls of active or inactive are those of the source. The rule behind the calls is not given here. Bounds are passed on as bounds.

Sequence of Amyloid-beta precursor protein (Homo sapiens) (P05067 whole entry): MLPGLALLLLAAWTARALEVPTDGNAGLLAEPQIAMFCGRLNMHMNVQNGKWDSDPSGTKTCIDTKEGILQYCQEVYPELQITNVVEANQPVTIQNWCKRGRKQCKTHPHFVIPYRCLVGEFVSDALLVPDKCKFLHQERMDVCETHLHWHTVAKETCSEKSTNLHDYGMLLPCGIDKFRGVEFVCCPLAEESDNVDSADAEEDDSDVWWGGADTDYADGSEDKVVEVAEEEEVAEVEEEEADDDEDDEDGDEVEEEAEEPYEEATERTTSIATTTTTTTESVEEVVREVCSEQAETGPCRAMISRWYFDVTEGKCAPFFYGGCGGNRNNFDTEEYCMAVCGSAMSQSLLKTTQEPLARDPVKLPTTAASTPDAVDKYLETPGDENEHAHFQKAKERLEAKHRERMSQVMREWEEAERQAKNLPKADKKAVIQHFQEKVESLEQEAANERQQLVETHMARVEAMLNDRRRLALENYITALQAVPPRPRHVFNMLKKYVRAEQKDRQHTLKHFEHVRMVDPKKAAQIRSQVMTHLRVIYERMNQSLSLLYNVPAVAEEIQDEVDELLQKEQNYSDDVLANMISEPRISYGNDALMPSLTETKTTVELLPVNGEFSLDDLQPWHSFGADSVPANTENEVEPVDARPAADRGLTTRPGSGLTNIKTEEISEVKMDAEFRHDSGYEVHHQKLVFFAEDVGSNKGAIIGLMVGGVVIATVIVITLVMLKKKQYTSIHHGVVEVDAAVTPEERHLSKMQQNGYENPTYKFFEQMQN

For Ac-ALAALALALAALAAL-NH2, the inhibition result in data set [1] is “inactive”.
For the molecule Ac-KLAKLAKKLAKL-NH2, in [2], the TIME turned out to be 0.75 h. In data set [3], the result was Active. Further, the T1/2 in [4] was determined as 9.59 h. For the same molecule, the Activity entry in [5] is listed as “Non-Toxic”. Also, in [1], the inhibition entry is “Dose-Dependent Effect”.
With Ac-KLAKLAKL-NH2, the TIME in [2] stood at 2.14 h. In addition, the outcome in [3] was Active. The T1/2 in data set [4] was 8.22 h. The Activity entry in data set [5] was “Non-Toxic”. Also, the inhibition result in data set [1] is “Dose-Dependent Effect”.
Regarding `CC(=O)N[C@@H](CCCCN)C(=O)N[C@@H](CC(C)C)C(=O)N[C@@H](C)C(=O)N[C@@H](CCCCN)C(=O)N[C@@H](CC(C)C)C(=O)N[C@@H](C)C(=O)N[C@@H](CCCCN)C(=O)N[C@@H](CCCCN)C(=O)N[C@@H](CC(C)C)C(=O)N[C@@H](C)C(=O)N[C@@H](CCCCN)C(=O)N[C@@H](CC(C)C)C(=O)N[C@@H](C)C(=O)N[C@@H](CCCCN)C(=O)N[C@@H](CC(C)C)C(N)=O`, the Activity is 40% in data set [6]; “Non-Toxic” in data set [11]; “Non-Toxic” in [12]; 100 nm in [15]; 30% in data set [16]; less than 3% in [18]. Further, the Activity in data set [26] was 20%. Moreover, the inhibition result in [7], in data set [10], in data set [13], in data set [14], in data set [17] and in data set [21] was “Active” in each case. In addition, the inhibition entry in data set [22] and in data set [25] was “Active” each time. The T1/2 in data set [8] was determined as 6.09 h. Besides, the TIME in data set [9] was found to be 1.8 h. Moreover, the result in [19], in data set [20], in data set [3] and in [23] was Active. In addition, the IC50 (in general, the concentration needed to halve the response being measured) in [24] amounted to 8.73 µM.

The record behind these values is ChEMBL document CHEMBL5230180, “A cationic amphiphilic peptide chaperone rescues Aβ42 aggregation and cytotoxicity” (RSC Med Chem, 2023).
